From ChEMBL document CHEMBL1148707, “Inhibition of the bacterial heme oxygenases from Pseudomonas aeruginosa and Neisseria meningitidis: novel antimicrobial targets” (J Med Chem, 2007)
Active and inactive are the calls of the source. The calls are words filed in the database; no cut-off is given here.

How the values were obtained:
Heme oxygenase = target: T1, Heme oxygenase (Pseudomonas aeruginosa, UniProt O69002); experiment: Binding affinity to Pseudomonas aeruginosa heme oxygenase
T1 sequence (O69002 whole entry): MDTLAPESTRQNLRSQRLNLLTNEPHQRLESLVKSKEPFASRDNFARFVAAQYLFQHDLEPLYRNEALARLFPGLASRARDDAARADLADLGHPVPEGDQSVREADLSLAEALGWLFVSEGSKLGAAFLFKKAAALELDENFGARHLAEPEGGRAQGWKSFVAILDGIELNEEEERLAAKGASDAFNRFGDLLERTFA
Method in brief: (§1)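 Fluorescence titration of purified apoprotein (1 µM; residual biliverdin removed by chromatofocusing) in 20 mM Tris-HCl pH 7.5. Compound added at 0.05-500 µM from DMSO stock. Mean of three experiments.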

Neisseria meningitidis = experiment: Inhibition of Neisseria meningitidis heme oxygenase-mediated biliveridin production in Escherichia coli BL21 at 1500 uM
Method in brief: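 E. coli BL21(DE3) with leaky nm-HO expression grown overnight (16 h) in LB with 100 µg/mL ampicillin, with or without 1500 µM compound, no iron restriction. Cells lysed with 50 µM β/δ-biliverdin added as internal standard. Biliverdin extracted into chloroform, converted to dimethyl esters, analysed by HPLC. α-Biliverdin peak integrated against the standard.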

Pseudomonas aeruginosa [1] = experiment: Growth inhibition of Pseudomonas aeruginosa MPA01 at <250 uM; format: functional, organism-based
Method in brief: (§2)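 MPA01 grown 8 h at 37 °C, then diluted to OD600 0.05 in iron-restricted succinate minimal medium pH 7.0 with heme as iron source. Compound added from DMSO at 10-1500 µM. Incubated 10 h at 37 °C with aeration in 96-well format, then OD600 read.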

[2] = Binding affinity to Neisseria meningitidis heme oxygenase; method in brief: as §1
Pseudomonas aeruginosa [3] = experiment: Growth inhibition of Pseudomonas aeruginosa MPA01 at >250 uM; format: functional, organism-based; method in brief: as §2
Pseudomonas aeruginosa [4] = experiment: Growth inhibition of Pseudomonas aeruginosa MPA01 in presence of haemoglobin; format: functional; parameters: scale not given: the % may be the effect or the level left
Method in brief: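 MPA01 diluted to OD600 0.05 in succinate minimal medium pH 7.0 with 25 µM hemoglobin as sole iron source, with or without compound (DMSO). 10 h endpoint OD600 at 0-1500 µM, or hourly OD600 over 12 h at 500 µM, 37 °C with aeration. Compared with 40 µM Fe(III) pyoverdine cultures. Mean of three experiments.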

O=C1C(O)=C/C(=N\c2ccccc2O)c2ccccc21
Kd (Heme oxygenase): 72.8 µM
Activity (Neisseria meningitidis): inactive
Activity (Pseudomonas aeruginosa [1]): inactive
Kd [2]: 28.8 µM

CN(C)c1ccc(/C=N/NC(=N)N)cc1
Activity (Neisseria meningitidis): Active
Activity (Pseudomonas aeruginosa [1]): inactive
Kd [2]: 22.9 µM

O=C(O)/C=C/C(=O)Nc1ccc(Nc2ccccc2)cc1
Kd (Heme oxygenase): 20.1 µM
Activity (Pseudomonas aeruginosa [3]): Active
Activity (Pseudomonas aeruginosa [4]): 40%
Activity (Neisseria meningitidis): Active
Activity (Pseudomonas aeruginosa [1]): inactive
Kd [2]: 15.6 µM

N=C(N/N=C\c1cccnc1)N/N=C\c1cccnc1
Activity (Neisseria meningitidis): Active
Activity (Pseudomonas aeruginosa [1]): inactive
Kd [2]: 12.2 µM

O=C(Nc1ccc(-c2cn3ccccc3n2)cc1)c1ccccc1[N+](=O)[O-]
Kd (Heme oxygenase): 6.1 µM
Activity (Neisseria meningitidis): Active
Activity (Pseudomonas aeruginosa [1]): inactive
Kd [2]: 20.9 µM

O=C(Cc1ccc(Cl)cc1)N/N=C/c1c[nH]c2ccccc12
Activity (Pseudomonas aeruginosa [3]): Active
Activity (Pseudomonas aeruginosa [4]): 40%
Activity (Neisseria meningitidis): Active
Activity (Pseudomonas aeruginosa [1]): inactive
Kd [2]: 14.1 µM

O=C(NNC(=O)c1ccncc1)c1ccncc1
Activity (Neisseria meningitidis): inactive
Activity (Pseudomonas aeruginosa [1]): inactive
